{"data": "Assay results of several laboratories", "cell line": "HepG2", "effect on": "cell growth or viability", "note": "Lines come from different studies, so protocols differ. pIC50: −log10 of the molar value."}
{"SMILES": "CC(=O)c1nn(-c2ccc(C)cc2)/c(=N/N=C(\\C)c2ccc(NC(=O)c3ccccc3)cc2)s1", "technique": "MTT", "concentration": "5 µM", "measurement": "viability", "value": "6.81%"}
{"SMILES": "CC(=NNC(=O)COc1ccc2c(C)c(Cc3ccccc3)c(=O)oc2c1C)c1ccc(Br)cc1", "technique": "MTT", "concentration": "25 µg/mL", "measurement": "viability", "value": "44.2%"}
{"SMILES": "CC(=NNC(=O)c1cccnc1)c1ccc(Nc2nnc(-c3ccc(Cl)cc3)c3ccccc23)cc1", "technique": "MTT", "concentration": "1.25 µM", "measurement": "cell death", "value": "88.1%"}
{"SMILES": "CN(C)c1cc(NC(=O)CCc2ccccc2)c(O)c2c1C[C@H]1C[C@H]3[C@H](N(C)C)C(O)=C(C(N)=O)C(=O)[C@@]3(O)C(O)=C1C2=O", "technique": "ATP luminescence", "time": "72 h", "measurement": "IC50", "value": "165 mg/L"}
{"SMILES": "CCOC(=O)c1nn(-c2cccc(Cl)c2)/c(=N/N=C(\\C)c2ccc(NC(=O)c3ccccc3)cc2)s1", "technique": "MTT", "concentration": "5 µM", "measurement": "viability", "value": "3%"}
{"SMILES": "O=C(Nc1ccc(Oc2nnc(-c3ccc(Cl)cc3)c3ccccc23)cc1)c1cccc([N+](=O)[O-])c1", "technique": "MTT", "concentration": "5 µM", "time": "24 h", "measurement": "viability", "value": "5.16%"}
{"SMILES": "CC(=O)Nc1ccc(/C(C)=N/N=c2\\sc(C(C)=O)nn2-c2ccc(C)cc2)cc1", "technique": "MTT", "concentration": "10 µM", "measurement": "viability", "value": "48.8%"}
{"SMILES": "CC(=NNC(=O)c1ccncc1)c1ccc(Nc2nnc(-c3ccc(Cl)cc3)c3ccccc23)cc1", "technique": "MTT", "concentration": "78 nM", "measurement": "cell death", "value": "3.16%"}
{"SMILES": "COc1ccc(-c2cc(-c3ccc(Br)cc3)c3c(=O)[nH]c(=O)[nH]c3n2)cc1", "technique": "MTT", "time": "48 h", "measurement": "pIC50", "value": 4.95}
{"SMILES": "O=C(Nc1ccc(Oc2nnc(-c3ccc(Cl)cc3)c3ccccc23)cc1)c1ccccc1", "technique": "MTT", "concentration": "10 µM", "time": "24 h", "measurement": "viability", "value": "4.07%"}
{"SMILES": "COc1ccc(-c2cc(-c3ccc(OC)cc3)c3c(=O)n(C)c(=O)n(C)c3n2)cc1", "technique": "MTT", "time": "48 h", "measurement": "pIC50", "value": 4.76}
{"SMILES": "CC(=NNC(=O)c1ccccc1O)c1ccc(Nc2nnc(-c3ccc(Cl)cc3)c3ccccc23)cc1", "technique": "MTT", "concentration": "1.25 µM", "time": "24 h", "measurement": "viability", "value": "87.2%"}
{"SMILES": "CCOC(=O)c1nn(-c2cccc(Cl)c2)/c(=N/N=C(\\C)c2ccc(NC(=O)c3ccc(Cl)cc3)cc2)s1", "technique": "MTT", "concentration": "78 nM", "measurement": "viability", "value": "73.1%"}
{"SMILES": "COc1ccc(-c2cc(-c3cccc(Br)c3)c3c(=O)[nH]c(=O)[nH]c3n2)cc1", "technique": "MTT", "time": "48 h", "measurement": "pIC50", "value": 4.79}
{"SMILES": "CC(=NNC(=S)Nc1ccccc1)c1ccc(Nc2nnc(-c3ccc(Cl)cc3)c3ccccc23)cc1", "technique": "MTT", "concentration": "0.625 µM", "time": "24 h", "measurement": "viability", "value": "79.5%"}
{"SMILES": "CC(=O)c1nn(-c2ccccc2Cl)/c(=N/N=C(\\C)c2ccc(NC(=O)c3ccccc3)cc2)s1", "technique": "MTT", "concentration": "1.25 µM", "measurement": "viability", "value": "5.77%"}
{"SMILES": "Cc1ccc(-c2cc(-c3c(Cl)cccc3Cl)c3c(=O)[nH]c(=O)[nH]c3n2)cc1", "technique": "MTT", "time": "48 h", "measurement": "pIC50", "value": 4.37}
{"SMILES": "O=C(C=Cc1ccccc1)Nc1ccc(Oc2nnc(-c3ccc(Cl)cc3)c3ccccc23)cc1", "technique": "MTT", "concentration": "1.25 µM", "measurement": "cell death", "value": "62.6%"}
{"SMILES": "Cc1ccc(-c2cc(-c3ccc(Cl)cc3)c3c(=O)n(C)c(=O)n(C)c3n2)cc1", "technique": "MTT", "time": "48 h", "measurement": "pIC50", "value": 5.13}
{"SMILES": "CN(C)c1cc(NC(=O)c2ccccn2)c(O)c2c1C[C@H]1C[C@H]3[C@H](N(C)C)C(O)=C(C(N)=O)C(=O)[C@@]3(O)C(O)=C1C2=O", "technique": "ATP luminescence", "time": "72 h", "measurement": "IC50", "value": "187 mg/L"}
{"SMILES": "COc1cccc2c1C(=O)c1c(O)c3c(c(O)c1C2=O)C[C@@](O)(C(=O)CO)C[C@@H]3O[C@H]1C[C@H](N)[C@H](O)[C@H](C)O1", "technique": "MTT", "time": "72 h", "measurement": "pIC50", "value": 6.45}
